Assay outcomes from PubChem.
This is a sample that favours compounds with a hit; in the whole collection about 2.3% have one here.
TRPC4 potent: positive allosteric modulators of TRPC4, primary screen, cell-based, mouse TRPC4beta, HEK293 mu-opioid, Fluo-4 calcium. DAMGO EC20, Fluo-4 Ca2+ flux; stronger effect = higher value. B-score at 10 µM. hit rate 0.42% among 310,000. AID 2227, 2009;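 active = B-score of calcium response area above 5 SD of library B-scores, with initial fluorescence ratio within 5 SD of library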
TRPC6 inh: mouse TRPC6 channel inhibitors, primary screen, cell-based, HEK293, membrane potential dye | Short transient receptor potential channel 6 (Mus musculus), Q61143 | ACh-evoked depolarization; stronger effect = lower value | B-score at 10 µM | hit rate 1.1% among 310,000;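 active = B-score under library mean minus 3 SD, initial fluorescence not abnormally high, positive integrated signal ratio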;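 note: B-score derived from integrated fluorescence ratio over the kinetic read; more negative B-score means stronger inhibition of depolarization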
Target sequence (Q61143 whole entry, looked up): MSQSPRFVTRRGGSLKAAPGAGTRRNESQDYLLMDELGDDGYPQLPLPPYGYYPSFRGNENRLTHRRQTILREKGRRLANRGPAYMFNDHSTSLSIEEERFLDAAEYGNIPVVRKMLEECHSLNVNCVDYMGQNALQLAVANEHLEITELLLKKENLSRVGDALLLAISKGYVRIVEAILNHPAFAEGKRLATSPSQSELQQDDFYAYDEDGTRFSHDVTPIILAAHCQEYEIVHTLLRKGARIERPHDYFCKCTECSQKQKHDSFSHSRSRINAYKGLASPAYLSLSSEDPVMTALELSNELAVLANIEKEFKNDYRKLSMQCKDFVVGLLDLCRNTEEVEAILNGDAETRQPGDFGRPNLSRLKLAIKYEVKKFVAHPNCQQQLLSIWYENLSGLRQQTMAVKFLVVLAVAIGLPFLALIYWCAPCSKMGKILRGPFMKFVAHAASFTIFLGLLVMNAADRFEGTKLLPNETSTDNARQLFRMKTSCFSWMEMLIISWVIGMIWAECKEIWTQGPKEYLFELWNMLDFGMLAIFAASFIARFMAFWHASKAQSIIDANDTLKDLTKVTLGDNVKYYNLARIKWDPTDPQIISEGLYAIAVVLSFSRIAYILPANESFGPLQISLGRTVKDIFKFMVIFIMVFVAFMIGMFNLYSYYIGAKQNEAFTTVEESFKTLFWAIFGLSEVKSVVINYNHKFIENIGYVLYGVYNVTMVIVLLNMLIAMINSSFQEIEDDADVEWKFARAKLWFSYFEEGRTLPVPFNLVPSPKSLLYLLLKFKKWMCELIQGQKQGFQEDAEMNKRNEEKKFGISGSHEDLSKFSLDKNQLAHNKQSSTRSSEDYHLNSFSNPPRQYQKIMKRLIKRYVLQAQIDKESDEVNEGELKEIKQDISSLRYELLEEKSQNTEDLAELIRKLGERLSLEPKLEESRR
TRPC4 agonist: activators of mouse TRPC4 channel, primary screen, Fluo4 calcium, HEK293 TRPC4beta/mu-opioid cells; Fluo4 calcium fluorescence; stronger effect = higher value; B-score at 10 µM; hit rate 0.49% among 310,000;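 active = B-score above 5 SD of library B-scores, and initial fluorescence ratio not above library mean plus 5 SD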;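 note: positive B-score marks a calcium rise read as TRPC4 activation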
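Test system: HEK293 cells stably co-expressing mouse TRPC4beta and mu-opioid receptor | Schedule: Fluo4 dye loading 45 min at room temperature, 110 s recording | Measured by: Kinetic Fluo4 calcium fluorescence, 5 s baseline at 1 Hz | Evaluation: B score of integrated ratio | Controls: Buffer (low) and maximal DAMGO (high)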
TRPC6 activator: mouse TRPC6 channel activators, primary screen, cell-based, HEK293, membrane potential dye; hit rate 0.13% among 310,000; B-score at 10 µM; Short transient receptor potential channel 6 (Mus musculus), Q61143; HEK293-TRPC6 membrane potential dye fluorescence; stronger effect = higher value;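 active = B-score of the integrated fluorescence ratio above library mean plus 3 SD, and starting fluorescence ratio within library mean plus 5 SD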;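 note: higher score means more depolarization so channel activation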
TRPC4 block: inhibitors of mouse TRPC4 channel, primary screen, Fluo4 calcium, HEK293 TRPC4beta/mu-opioid cells; hit rate 0.39% among 300,000; B-score at 10 µM; Short transient receptor potential channel 4 (Mus musculus), Q9QUQ5; AID 2247, 2010; DAMGO-evoked Fluo4 calcium flux; stronger effect = lower value;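 active = B-score over 3 SD under the library average, no early fluorescence shift, positive overall ratio signal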
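Assay system: Stable TRPC4beta/mu-opioid receptor HEK293 cells | Reagent: DAMGO in two steps, submaximal then maximal | Compound dosing: Single concentration per test compound | Signal: Fluo4 Ca2+ flux fluorescence | Evaluation: Per-well B score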
TRPC4 spec 2: second selectivity test of TRPC6 inhibitors: effect on mouse TRPC4 | inhibition, % at 10 µM | HEK293 TRPC4/MOR, membrane potential dye fluorescence; channel activated by saturating DAMGO dose | shares compounds with TRPC6 inh | hit rate 42% among 920;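 active = compounds whose fluorescence signal differed from control wells by over 3 SD, either direction, in both duplicate plates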
TRPC4 spec: mouse TRPC4 modulation by TRPC6 hits, confirmation, selectivity assay for TRPC6 inhibitor project, cell-based, HEK293 TRPC4/mu-opioid, membrane potential dye; AID 2777, 2010; hit rate 61% among 920; shares compounds with TRPC6 inh; membrane potential fluorescence; activity change, negative = inhibition, % at 10 µM;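 active = rise or fall in signal beyond 3 SD of buffer-only wells in both replicate plates, either sign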;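 note: integrated kinetic ratio of fluorescence range over baseline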
HEK293 MPD ctr 2-1: nonspecific membrane potential effects, parental HEK293, confirmation, counter-screen for TRPC6 inhibitor project, cell-based, second counter screen; parental HEK293 membrane potential dye fluorescence; maximal acetylcholine challenge after compound addition; shares compounds with TRPC6 inh; signal change vs control, % at 10 µM; hit rate 31% among 920;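 active = membrane potential signal moving either way by over 3 SD of the maximum-effect control, in both duplicate plates, meaning non-specific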
HEK293 MPD ctr-1: membrane potential modulation in parental HEK293, confirmation, counter-screen for TRPC6 inhibitor project, cell-based; shares compounds with TRPC6 inh; parental HEK293 membrane potential dye fluorescence; membrane potential signal change, % at 10 µM; hit rate 60% among 920;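 active = membrane potential signal shifting up or down by more than 3 SD of buffer-only wells, on both duplicate plates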
HEK293 MPD ctr-2: parental HEK293 membrane potential modulation, confirmation, counter-screen for TRPC6 modulator project, cell-based. membrane potential signal change, % at 10 µM. shares compounds with TRPC6 inh. membrane potential dye fluorescence. hit rate 51% among 2,400;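 active = membrane potential signal moves up or down beyond 5 SD from buffer-only wells, on both duplicate plates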
HEK293 MPD ctr 2-2: parental HEK293 nonspecific activity of TRPC6 modulators, second screen; shares compounds with TRPC6 inh; inhibition, % at 10 µM; membrane potential dye fluorescence; after compound, maximal acetylcholine stimulation; hit rate 14% among 2,400;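 active = membrane potential signal drops by more than 5 SD from the mean control signal, in both duplicate plates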
TRPC4/MOR mod: TRPC4 modulation by TRPC6 hit compounds, confirmation, selectivity assay for TRPC6 modulator project, cell-based, HEK293 TRPC4/mu-opioid, membrane potential dye, mouse. percent change from control (negative = decrease, positive = increase), % at 10 µM. hit rate 69% among 2,400. shares compounds with TRPC6 inh. membrane potential fluorescence;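 active = membrane potential signal moved up or down beyond 5 SD of buffer control wells, in both duplicate plates, actives on both sides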
TRPC4/MOR inh 2: mouse TRPC4 off-target activity of TRPC6 modulators, second screen; inhibition, % at 10 µM; shares compounds with TRPC6 inh; HEK293 TRPC4/mu-opioid, membrane potential dye fluorescence; stimulated with maximal-effect DAMGO; hit rate 55% among 2,400;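 active = drop in membrane potential signal beyond 5 SD of the control wells in both duplicate plates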;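 note: TRPC4 counter screen for TRPC6 hits run under conditions tuned for TRPC6 not TRPC4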
TRPC6 inh conf: mouse TRPC6 channel inhibitors, confirmation, HEK293 cells, membrane potential dye, duplicate; shares compounds with TRPC6 inh; ACh-evoked depolarization; inhibition, % at 10 µM; hit rate 43% among 3,300; AID 488960, 2010;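 active = fluorescence ratio falls more than 5 SD below the full-stimulation control mean, in both duplicate runs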;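 note: integrated fluorescence ratio of peak minus minimum over baseline after agonist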
TRPC6 act confirm: mouse TRPC6 channel activators, confirmation, HEK293 cells, membrane potential dye, duplicate; shares compounds with TRPC6 inh; HEK293-TRPC6 membrane potential dye fluorescence, FDSS; activation, % at 10 µM; hit rate 11% among 2,800; AID 488961, 2010;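 active = ratio signal rise beyond 5 SD above unstimulated control wells' mean, seen in both duplicate runs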
Numbers stand for hits; – = inactive; · = no result shown; + = active, no number.

SMILES	TRPC4 potent	TRPC6 inh	TRPC4 agonist	TRPC6 activator	TRPC4 block	HEK293 MPD ctr-2	HEK293 MPD ctr 2-2	TRPC4/MOR mod	TRPC4/MOR inh 2	TRPC6 inh conf	TRPC6 act confirm	others
CC(C)C(NC(=O)c1c(F)cccc1F)C(=O)NC1CC(C)(C)NC(C)(C)C1 (stereo unspecified)	–	–	–	–	–	·	·	·	·	·	·
CNC(=O)N(O)C1N(/N=C/c2cc(Br)ccc2O)C(=S)SC1(C)C (stereo unspecified)	–	-6.71	–	–	–	·	·	·	·	–	–	TRPC4 spec 2=–;TRPC4 spec=-12.3%;HEK293 MPD ctr 2-1=–;HEK293 MPD ctr-1=-212.0%
Cc1occc1C(=O)/C(C#N)=C/c1ccc(O)c(Br)c1	–	–	46	73	–	+	107%	236%	–	·	508%
C#CCNC(=O)C1=C[C@@H](c2cn(C(C)=O)c3ccccc23)C[C@@H](OCc2ccc(CO)cc2)O1	–	–	–	–	–	·	·	·	·	·	·
CCOc1ccc(N2C=Nc3ccc(OCC)cc3C2)cc1	–	-5.7	–	–	–	-82%	–	-18%	34%	–	–
O=C(NC(=S)N1CCCCCC1)c1ccc(Cl)cc1Cl	–	–	–	–	–	·	·	·	·	·	·
O=C(c1ccco1)N1N=C(C2CCCCC2)CC1(O)C(F)(F)F (stereo unspecified)	–	–	–	–	–	·	·	·	·	·	·
O=C(CCCOc1ccc(Cl)cc1Cl)N1CCN(c2ccccn2)CC1	–	-9.34	–	–	–	·	·	·	·	–	·	TRPC4 spec 2=–;TRPC4 spec=0.1%;HEK293 MPD ctr 2-1=–;HEK293 MPD ctr-1=1.5%
O=C(O)C(Cc1ccc(Cl)cc1)Sc1nc2ccccc2[nH]1 (stereo unspecified)	–	–	–	–	–	·	·	·	·	·	·
CCOC(=O)c1nnn(-c2nc(OC)nc(N3CCCC3)n2)c1-c1ccccc1	–	–	–	–	–	·	·	·	·	·	·
CCC(COC(=O)Nc1cccc(C)c1)NC(=O)OCC(C)C (stereo unspecified)	–	-5.09	–	–	–	–	–	–	–	–	–
Cc1ccc(C(=O)NC(=S)Nc2ccc(CN3CCCCC3)cc2)c(C)c1	–	-6.3	–	–	–	–	–	–	68%	40%	·
Cc1cccc(Nc2cc(C)nc3ccccc23)c1	–	-6	–	–	–	-140%	60%	-26%	73%	66%	–
OC(CN1CCN(Cc2ccc3c(c2)OCO3)CC1)c1c[nH]c2ccccc12 (stereo unspecified)	–	–	–	–	–	·	·	·	·	·	·
CCc1cccc2sc(N3CCN(C(=O)c4ccc([N+](=O)[O-])o4)CC3)nc12	–	–	–	–	–	·	·	·	·	·	·
CC(C)Oc1ccc(C(CCN)C2CCCCC2)cc1 (stereo unspecified)	–	-6.74	–	–	–	·	·	·	·	–	–	TRPC4 spec 2=51.0%;TRPC4 spec=–;HEK293 MPD ctr 2-1=–;HEK293 MPD ctr-1=–
CCCCCC[N+](C)(C)CC/C=C1/c2ccccc2Sc2ccc(Cl)cc21	–	-6.6	–	–	-7	·	·	·	·	78%	–	TRPC4 spec 2=–;TRPC4 spec=–;HEK293 MPD ctr 2-1=–;HEK293 MPD ctr-1=–
COC(=O)CN1C(=O)S/C(=C/c2ccc(N3CCCCC3)o2)C1=O	–	–	–	13	–	162%	–	90%	–	–	35%
COC(=O)CN1C(=S)N(c2ccc(Cl)cc2)C(=O)C1CC(=O)Nc1ccc(F)cc1 (stereo unspecified)	–	–	–	–	–	·	·	·	·	·	·
Nc1cc(=O)[nH]c(=O)n1Cc1ccco1	–	-5.35	–	–	–	–	–	–	–	–	–
C=CCN(c1ccccc1C(=O)NCC(=O)O)S(=O)(=O)c1ccccc1C	–	–	–	–	–	·	·	·	·	·	·
O=[N+]([O-])c1ccc(N2CCN(Cc3ccc(Br)o3)CC2)cc1	–	–	–	–	–	·	·	·	·	·	·
Cc1ccc(S(=O)(=O)/C(C#N)=C/c2c(N3CCOCC3)nc3c(C)cccn3c2=O)cc1	–	-5.86	–	–	–	–	–	-10.5%	–	–	–
COc1ccc(Oc2ccc(NC(=O)c3ccccc3C)cc2)cc1	–	–	–	–	–	·	·	·	·	·	·
COC(C/C=C\C(=O)[C@@H](C)OCc1ccccc1)OC	–	–	–	–	–	·	·	·	·	·	·
CN(C)CCOc1cccc(Cl)c1	–	–	–	–	–	·	·	·	·	·	·
COc1ccc(CCC(=O)NNC(=S)Nc2cccc(C(C)=O)c2)cc1	–	–	–	–	–	·	·	·	·	·	·
COc1ccc(C2=NO[C@@](CC(=O)O)(C(=O)Nc3ccc4c(c3)OCCO4)C2)cc1	–	–	–	–	–	·	·	·	·	·	·
